Screens deposited in PubChem BioAssay by several laboratories.
G6PDH CS: L. mesenteroides G6PDH inhibitors, counter-screen for G6PDH-coupled screening assays, biochemical, Leuconostoc mesenteroides enzyme. Purified L. mesenteroides G6PDH, diaphorase/resazurin coupled fluorescence, 45 min. inhibition, % at 5 µM. actives 0.12% (n = 200,000). AID 1020, 2008; in the data active means inhibition above about 50%
TbHK1 inh: Trypanosoma brucei hexokinase 1 inhibitors, primary screen, biochemical, G6PDH-coupled NADH absorbance, MLSCN library | recombinant TbHK1, G6PDH-coupled NADH A340 | inhibition, % at 10 µM | actives 0.11% (n = 220,000) | AID 1430, 2008;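 active means inhibition of 50% or more in the single-dose primary screen; inactive means inhibition below 50%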
Diaphorase act: compounds boosting diaphorase resazurin reduction – biochemical, uHTS, resorufin fluorescence, counter-screen for diaphorase-coupled primary assays, primary screen | actives 0.005% (n = 190,000) | Diaphorase/resazurin coupled assay, 16 min; active compounds read high; 1 = vehicle wells, 0 = NADH-free wells | activation factor at 20 µM | AID 1229, 2008;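 active means diaphorase activity raised at least twofold by the compound at 20 µM; inactive means activation factor below 2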
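Material: purified diaphorase enzyme from Clostridium kluyveri; Also added: 0.114 mM NADH and 0.1 mM resazurin, final amounts; Doses: single compound dose of 20 µM, 1% DMSO final; Times: 16 min enzyme reaction, ambient temperature; Detection: resorufin fluorescence, excitation 544 nm, emission 590 nm; Measure: increased resorufin signal from activators or reducing compounds.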
Diaph inh CS: diaphorase inhibitors and chemical oxidizers, primary screen, counter-screen for diaphorase-coupled primary assays, biochemical, uHTS, resorufin fluorescence. actives 0.69% (n = 190,000). inhibition, % at 20 µM. diaphorase resazurin-to-resorufin fluorescence, NADH, 16 min; bacterial (C. kluyveri) enzyme, not human;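 active means primary screen inhibition at 20 µM above a set limit, cut at about 50% in these data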;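 further: plate controls were DMSO with full reaction for no effect and wells lacking NADH for full effect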
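Assay system: diaphorase enzyme from Clostridium kluyveri; Input: enzyme working solution with 0.14 U/mL diaphorase; Timing: 16 min at room temperature; Technique: resorufin fluorescence, excitation 544 nm, emission 590 nm; Benchmarks: positive control minus NADH, DMSO neutral control.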
HKDC1 inh: HKDC1 hexokinase inhibitors, primary screen, biochemical, fluorescence, uHTS; Q2TB90; recombinant HKDC1, G6PDH/diaphorase resazurin coupled fluorescence; inhibition, % at 20 µM; actives 0.16% (n = 340,000);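 active means inhibition above about 35% when tested at 20 µM, limit read from the data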;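 further: plate controls were DMSO wells with enzyme for no effect and DMSO wells lacking enzyme for full effect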
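Test system: recombinant HKDC1 (HK5) hexokinase enzyme, produced in-house; Amount: enzyme 5 µg/mL final; Buffer or medium: Tris pH 8.0 buffer with MgCl2, Tween-20, BSA, BME; Reagent: glucose and ATP substrates; Doses: 20 µM test compound, 1% DMSO; Incubation: 90 min reaction incubation at room temperature, dark; Detection: resorufin fluorescence at 613 nm.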
PfG6PD inh: PfG6PD enzyme inhibitors, primary screen, biochemical, fluorescence intensity, uHTS | inhibition, % at 20 µM | PfGluPho enzyme, NADPH resazurin-diaphorase fluorescence | glucose-6-phosphate dehydrogenase-6-phosphogluconolactonase (Plasmodium falciparum 3D7) | actives 0.78% (n = 350,000);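 active means inhibition reaching at least a set limit at 20 µM in the primary screen, cut at about 59% in these data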;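 further: 0% = DMSO wells with substrate and 100% = DMSO wells lacking glucose-6-phosphate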
An asterisk follows results filed as active; x = no result given. A selection: hits, their analogues and other compounds. The true share with any hit is near 1.3%.

SMILES | G6PDH CS | TbHK1 inh | Diaphorase act | Diaph inh CS | HKDC1 inh | PfG6PD inh
O=C1NC(=O)N(c2ccccc2)C(=O)/C1=C\c1ccc([N+](=O)[O-])o1 | x | 3 | x | x | x | x
Cc1ccc2c(c1)c(=O)c1c3n2CCN(CC2CO2)C3CC1 (centres undefined) | 6 | -36 | 0.9 | 10 | 9 | 13
Cn1cc(C=O)c2nccnc21 | x | x | x | x | x | -15
CCOc1ccc(N2C(=O)/C(=C/c3ccco3)C(=O)NC2=S)cc1 | x | x | x | x | 81* | 33
CC1CCCN(C(=O)CCl)C1 (centres undefined) | -6 | -1 | 0.9 | 9 | -4 | -7
O=C(CF)N(O)c1ccc(C=Cc2ccccc2)cc1 | x | x | x | x | -4 | 15
CC(C)N=C(NC(C)C)N1CC1 | x | x | x | x | x | -8
O=C(O)c1ccc2c(c1)C1C(Cl)C(Sc3ccccc3[N+](=O)[O-])CC1C(c1cccc([N+](=O)[O-])c1)N2 (centres undefined) | 9 | 9 | 0.3 | 66* | 9 | 46
COc1ccc(OC)c(N2C(=O)NC(=O)/C(=C\c3ccc([N+](=O)[O-])s3)C2=O)c1 | 6 | -9 | 0.8 | 23 | 12 | 51
CN1C(=O)/C(=C\c2ccc(Br)s2)C(=O)NC1=S | x | x | x | x | 13 | 60*
CN(C)C(=S)SSC(=S)N(C)C | 5 | -2 | 0.8 | 23 | -12 | 95*
CN1C(=O)NC(=O)/C(=C/c2ccc([N+](=O)[O-])s2)C1=O | x | -23 | x | x | 5 | 81*
Cn1ncnc2c(=O)n(C)c(=O)nc1-2 | 72* | x | 0.4 | 56* | 69* | 122*
COc1ccc(CCNC(=O)c2c(N)n(CCN3CCOCC3)c3nc4ccccc4nc23)cc1 | -37 | -32 | 0.4 | 59* | 2 | 17
COC(=O)[C@]12OC[C@]34C([C@@H](O)[C@@H]1O)[C@]1(C)CC(=O)C(O)=C(C)[C@@H]1C[C@H]3OC(=O)[C@H](O)[C@@H]24 (some centres undefined) | x | -6 | x | x | -9 | -6
N/C(=N\N=C/c1ccc(-c2ccc(O)c(C(=O)O)c2)o1)N[N+](=O)[O-] | 3 | -17 | 0.4 | 57* | 16 | -10
O=C(NC1(C(F)(F)F)Oc2ccc(Cl)cc2O1)N1CCC2(CC1)OCCO2 (centres undefined) | 44 | 0 | 0.5 | 52* | 6 | 7
CCOP1(=S)Oc2cc3c(cc2C(C(=O)OC)(C(F)(F)F)O1)OCO3 (centres undefined) | 3 | -1 | 0.9 | 6 | 2 | 64*
O=C(O)c1cccc2c1NC(c1cccc([N+](=O)[O-])c1)C1CC(Sc3ccccc3[N+](=O)[O-])C(Cl)C21 (centres undefined) | 14 | 13 | 0.1 | 94* | 8 | 12
NS(=O)(=O)c1ccc(N2CCNCC2)cc1 | 13 | -1 | 0.9 | 10 | -8 | 9
CCN(CC)C(=O)c1ccc2c(c1)C1C(Cl)C(Sc3ccccc3[N+](=O)[O-])CC1C(C(=O)O)N2 (centres undefined) | x | -3 | x | x | 12 | 35
C[C@@]1(CO)[C@H](O)CC[C@@]2(C)[C@H]1CC[C@H]1C[C@@H]3C[C@@]12CC[C@]3(O)CO | 54* | -2 | 1 | 2 | x | x
O=C(NC1(C(F)(F)F)Oc2ccccc2O1)N1CCC2(CC1)OCCO2 | 24 | 3 | 0.6 | 41 | 5 | 33
COC(=O)C1=C(c2ccc(C(C)=O)cc2)C[C@@H]2CC[C@H]1N2C(=O)N1CCC(O)CC1 | x | x | x | x | -1 | -9
COc1ccccc1NC(=O)c1cn(CCC#N)nc1-c1ccc(F)cc1 | x | x | x | x | -5 | -10
O=C1NC(=O)N(c2ccccc2)C(=O)/C1=C\c1ccc([N+](=O)[O-])s1 | x | -10 | x | x | 2 | 81*
